Bioassay records deposited in PubChem by Broad Institute.
Xi reactivation: X-chromosome reactivation activator | actives 0.055% (n = 360,000) | activation, % at 7.58 µM | XiGFP mouse fibroblasts, % GFP-positive cells imaging, 3 d; cells co-treated with 5-aza-dC sensitizer; scaled so ellipticine positive control = 100%;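 active = mean normalized replicate activation at least 10% and every replicate at or above 10%; inconclusive = only one of the two criteria met; inactive = mean below 10% and not all replicates reach 10%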
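System: SV40-immortalized XiGFP fibroblast cells, line 68-5-11 / Incubation: 3-day compound exposure, then 15 min fixation at room temperature / Compound: single concentration per compound, delivered by pin transfer / Buffer or medium: DMEM plus 5-aza-dC sensitizer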
PglD inh: inhibitors of Campylobacter jejuni PglD acetyltransferase; actives 0.098% (n = 360,000); inhibition, % at 12.5 µM; AID 602405; purified PglD enzyme, DTNB colorimetric CoA detection; in the data active = inhibition above about 16%, passing the limit was not always enough; inconclusive = no clear call, values can overlap the other calls
DENV2 CPE rescue: inhibitors of DENV2 cytopathic effect; DENV2-infected cells, cytopathic effect rescue, plate reader; CPE inhibition, % at 9.99 µM; actives 1.7% (n = 350,000); AID 651640; in the data active = CPE inhibition above about 20%, passing the limit was not always enough; inconclusive = no clear call, values can overlap the other calls; tested in BHK-21 cells
FGF22 binding: shifts melting point of recombinant human FGF22. activity (Tm shift, normalised), % at 9.99 µM. Q9HCT0. AID 651658. actives 1.5% (n = 340,000). recombinant FGF22 thermal shift, SYPRO orange fluorescence; percent of sucrose octasulfate shift, DMSO zero;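 active = mean Tm shift, scaled 0 neutral to 100 positive control, at about 1.3% or above, every replicate too, limit read from the data; inconclusive = no clear call, values can overlap the other calls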
C2C12 statin: protects C2C12 myotubes from simvastatin toxicity; actives 0.78% (n = 330,000); ATP luminescence, 48 h; scaled: DMSO 0, geranylgeraniol control 100; AID 602340; rescue of ATP level, % at 7.49 µM;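 active = mean ATP rescue above about 67%, or every replicate alone reaching that limit, limit read from the data, passing the limit was not always enough; inconclusive = no clear call, values can overlap the other calls; inactive = mean under the limit and some replicate under it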;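 note: myotubes were challenged with 10 µM simvastatin during compound exposure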
E-sel inducer: E-selectin induction on HUVECs. P16581. HUVEC E-selectin immunofluorescence imaging; normalized: neutral wells 0, TNF-alpha wells 100. activation, % at 7.58 µM. actives 0.37% (n = 260,000);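 active = mean E-selectin-positive cell signal at least 10% of the positive control, reached in at least 60% of replicates, without over 20% cell loss; inconclusive = no rule given, readout overlaps actives, possibly toxicity-flagged; inactive = the rest, including those meeting only one limit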
Target sequence (P16581 whole entry, looked up): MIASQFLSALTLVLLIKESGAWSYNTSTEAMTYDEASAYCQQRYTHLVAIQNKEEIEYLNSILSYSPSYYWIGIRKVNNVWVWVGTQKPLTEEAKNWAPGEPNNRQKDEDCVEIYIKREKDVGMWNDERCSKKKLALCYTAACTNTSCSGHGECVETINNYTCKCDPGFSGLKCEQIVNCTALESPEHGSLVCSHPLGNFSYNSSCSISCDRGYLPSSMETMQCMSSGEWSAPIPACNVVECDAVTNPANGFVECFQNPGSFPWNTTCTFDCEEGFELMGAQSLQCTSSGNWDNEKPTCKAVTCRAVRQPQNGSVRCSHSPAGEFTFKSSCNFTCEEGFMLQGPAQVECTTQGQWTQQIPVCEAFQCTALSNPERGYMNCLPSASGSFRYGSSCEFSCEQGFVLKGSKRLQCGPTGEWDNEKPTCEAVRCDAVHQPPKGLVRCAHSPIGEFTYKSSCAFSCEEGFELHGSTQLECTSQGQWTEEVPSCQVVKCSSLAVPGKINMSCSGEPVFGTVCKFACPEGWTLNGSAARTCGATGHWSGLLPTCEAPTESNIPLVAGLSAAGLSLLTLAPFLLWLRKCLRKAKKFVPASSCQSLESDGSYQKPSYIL
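Test system – human umbilical vein endothelial cells (HUVEC), E-selectin induction · Input – 3,000 HUVEC seeded per well · Buffer or medium – EGM-2, gelatin · Compound dosing – single-point compound dose · Detection – immunofluorescence imaging · Measure – percent E-selectin-positive cells · Controls – TNF-alpha high, DMSO low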
A number is an active result; 0 = inactive; ? = inconclusive; - = no result given. The list is not random: actives were taken first. Their share in the collection is about 3.3%.

SMILES	Xi reactivation	PglD inh	DENV2 CPE rescue	FGF22 binding	C2C12 statin	E-sel inducer
O=C(NC[C@@H]1[C@@H](c2ccccc2)[C@H](CO)N1Cc1cccnc1)c1ccccn1	0	0	0	0	0	0
C(=C\c1ccccc1)/CN1CCN(Cc2ccc3c(c2)OCO3)CC1	0	0	0	0	0	-
O=C(COc1ccc2c3c(c(=O)oc2c1)CCC3)N1CCCC1	0	0	0	0	0	-
Cc1cc(N2CCOCC2)n2nc(C)c(-c3ccc(Cl)cc3)c2n1	0	0	0	0	0	0
CC(C)[C@H](NC(=O)c1ccccc1)C(=O)OCC(=O)/C=C1/N(C)c2ccccc2C1(C)C	0	-	0	43.5	0	-
C[C@H]1CN([C@@H](C)CO)C(=O)c2cccc(NC(=O)Nc3cccc4ccccc34)c2O[C@H]1CN(C)Cc1ccc(-c2ccccc2)cc1	0	-	-	-	-	89.7
COc1cccc2c1OCC(C(=O)O)C2 (stereo not given)	0	0	0	42.9	0	-
CCCNC(=O)N(C)C[C@@H]1Oc2ncc(C3=CCCCC3)cc2C(=O)N([C@H](C)CO)C[C@@H]1C	0	0	0	0	0	0
COc1ccc(CNC(=O)[C@@H](NC(=O)C2CCN(S(=O)(=O)c3ccccc3)CC2)C(C)C)cc1	0	0	0	0	0	0
N/C(=N\OC(=O)c1cccc(Cl)c1)c1ccncc1	0	-	-	45	-	-
Cc1ccc(S(=O)(=O)Nc2cccc3c2O[C@@H](CN(C)S(=O)(=O)c2ccc(Cl)cc2)[C@@H](C)CN([C@@H](C)CO)C3=O)cc1	0	-	21	0	-	0
CCC1=C(OC(=O)N(CC)CC)N2C(=O)OC(=NCCc3c[nH]c4ccccc34)[C@]2(C)[C@H]2C1=CC[C@H]1C(=O)NC(=O)[C@H]12	0	0	27	0	0	0
O=C(NC1CCCC1)C1C(c2ccc(C(F)(F)F)cc2)=Nc2ccccc2N1C(=O)c1ccccc1 (stereo not given)	0	-	0	0	-	135.6
COc1ccc(-n2c(Cc3cc(=O)[nH]c(=O)[nH]3)nnc2SCC(=O)N2CCCC2)cc1	0	0	0	0	0	0
COc1cccc(-c2cnc3c(c2)C(=O)N([C@H](C)CO)C[C@H](C)[C@@H](CN(C)C(C)=O)O3)c1	0	0	32	0	0	0
COc1cc(CC(C#N)(CO)c2nc3ccccc3[nH]2)ccc1OC(F)F (stereo not given)	0	0	47	0	0	-
Cc1ccc(N(Cc2cc3cc(C)ccc3[nH]c2=O)C(=O)c2cccs2)cc1	0	-	0	0	-	-
CC(C)NC(=O)Nc1ccc2c(c1)C(=O)N([C@H](C)CO)C[C@H](C)[C@H](CN(C)Cc1ccc(C(F)(F)F)cc1)OCCCC[C@H](C)O2	0	0	0	0	-	-
O=C(NCCc1ccc(Cl)cc1)c1ccc2nc[nH]c2c1	0	-	0	43	-	-
Cc1ccc(CSc2nnc3nc(C)cc(C)n23)cc1	-	0	-	-	139	-
C[C@@H]1CCCCO[C@@H](CN(C)S(=O)(=O)c2ccccc2)[C@H](C)CN([C@@H](C)CO)C(=O)c2cc(NC(=O)Nc3ccc(F)cc3)ccc2O1	0	0	0	0	-	0
Cc1ccc(N(CC(=O)N/N=C/c2cccnc2)S(=O)(=O)c2ccccc2)cc1	0	-	0	44	-	0
CS(=O)(=O)Nc1ccc2c(c1)[C@@H]1C[C@@H](CC(=O)NCCc3ccccc3)O[C@@H](CO)[C@@H]1O2	0	0	0	0	0	0
O=C(COc1ccccc1)Nc1nn[nH]n1	-	0	-	-	112.2	-
COc1ccc2c(n1)Sc1nc3ccccc3nc1N2	68	0	0	0	0	0
SMILES	Xi reactivation	PglD inh	DENV2 CPE rescue	FGF22 binding	C2C12 statin	E-sel inducer
O=C(c1cc(C2CC2)nn1-c1ccccc1)N1CCN(Cc2ccc(Cl)cc2)CC1	0	0	0	0	0	-
CCCC(=O)Nc1ccc2c(c1)C(=O)N(C)[C@H]1CC[C@@H](CC(=O)O)O[C@H]1CO2	0	0	0	0	0	0
COc1ccc(CC(=O)Nc2ccccc2Oc2ccccc2)cc1	0	-	0	43	-	-
COc1ccc(C2C(C(=O)OCC(=O)Nc3ccc(C)cc3)CCC(=O)N2c2ccc(OC)cc2)cc1 (stereo not given)	-	0	-	-	95.3	-
CCC(=O)N(C)C[C@H]1Oc2ncc(C#CCc3ccccc3)cc2C(=O)N([C@@H](C)CO)C[C@@H]1C	0	0	0	0	0	0
CC(=O)N1[C@H](C(=O)Nc2ccccc2)[C@@H](CO)[C@@H]2Cn3c(ccc(C4=CCCCC4)c3=O)[C@@H]21	0	0	0	0	0	0
CCN1CCN(C(=O)C2CCN(Cc3nc(-c4cccc(Cl)c4)oc3C)CC2)CC1	0	0	0	0	0	0
CC1C=NC(S(=O)(=O)N2CC[C@@H]3[C@H](CO)N(C)c4ccc(C#Cc5ccccc5)cc4[C@@H]32)=N1 (stereo not given in full)	0	-	-	-	-	-
Cn1ncc2c(=O)n(/N=C/c3ccccc3)cnc21	0	-	0	44	-	-
O=C(OCC(=O)N1CCCc2ccccc21)c1cnc(Cl)c(Cl)c1	0	-	0	0	-	0
COCCCNC(=O)Cn1nnc(-c2ccc(NC(=O)c3ccccc3OC)cc2)n1	-	0	-	-	0	-
CCc1cccc(NC(=O)CCc2nc3sc4c(c3c(=O)[nH]2)CCCC4)c1	0	-	-	0	-	84.2
O=C(O)C1CCC(Cn2c(SCc3cc(=O)n4cc(Br)ccc4n3)nc3ccsc3c2=O)CC1 (stereo not given)	0	-	0	0	-	0
O=C(N/N=C/c1c[nH]c2ccccc12)c1ccccc1	0	0	0	0	0	-
Cc1ccc(S(=O)(=O)Nc2ccc3c(c2)C(=O)N([C@@H](C)CO)C[C@@H](C)[C@@H](CN(C)C(=O)C2CCCCC2)OCCCC[C@@H](C)O3)cc1	0	0	0	-	-	0
CC(C)NC(=O)Nc1ccc2c(c1)C(=O)N([C@H](C)CO)C[C@@H](C)[C@H](CN(C)C(=O)Nc1ccc(C(F)(F)F)cc1)OCCCC[C@@H](C)O2	0	0	50	0	-	0
CC1=CC(=O)C=C(C)C1=NOC(=O)/C=C\c1ccccc1	0	-	0	0	-	-
CN(/N=C/c1cc(Cl)cc(Cl)c1O)C(=S)NC(C)(C)C	0	-	0	0	-	71
CCCNC(=O)N1CC2(C1)[C@H](c1ccccc1)[C@H](CO)N2CC1CCOCC1	0	-	0	0	-	0
COC(=O)[C@@H](NC(=O)/C=C/c1ccc(OC)cc1)C(C)C	0	-	0	43	-	0
CCOc1cccc(-c2c(C(=O)N/N=C/c3cccnc3)nnn2-c2nonc2N)c1	0	0	0	0	0	-
COc1ccc(NC(=O)Nc2ccc3c(c2)C(=O)N([C@@H](C)CO)C[C@@H](C)[C@@H](CN(C)Cc2ccc4c(c2)OCO4)OCCCC[C@@H](C)O3)cc1	0	0	34	0	-	0
